As usually defined, the EC50 is the midpoint of the concentration-response curve. In general, half-life refers to the time in which the quantity being followed falls by half. For orientation: logP means the decadic logarithm of the partition coefficient of the neutral form, usually between octanol and water. A low value points to a more hydrophilic compound.

Molecules are shown by their SMILES. The source made the active and inactive calls. The rule behind the calls is not given here.

The values below come from ChEMBL document CHEMBL1151718, “Design, synthesis, and biological characterization of a caspase 3/7 selective isatin labeled with 2-[18F]fluoroethylazide” (J Med Chem, 2008).

The nature of data set [1]: Metabolic stability in mouse liver S9 fraction at pH 7.4. To be noted: s9, pH 7.4. In kind it is ADME, subcellular. The essentials: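 Mouse liver homogenized in 50 mM Tris–150 mM KCl–HCl pH 7.4 and spun at 10000g for 30 min to give S9. Compound (10 µL of 10 mM stock) was incubated with S9 (20 µL of 33.26 mg/mL) and 0.5 mM NADPH in Tris-HCl pH 7.4 (1 mL total), 60 min at 37 °C in air. Stopped with ice-cold acetonitrile and analyzed by gradient reverse-phase HPLC.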

The target in a further data set is T1, Caspase-3 (Mus musculus) (UniProt P70677).
T1 sequence (whole entry): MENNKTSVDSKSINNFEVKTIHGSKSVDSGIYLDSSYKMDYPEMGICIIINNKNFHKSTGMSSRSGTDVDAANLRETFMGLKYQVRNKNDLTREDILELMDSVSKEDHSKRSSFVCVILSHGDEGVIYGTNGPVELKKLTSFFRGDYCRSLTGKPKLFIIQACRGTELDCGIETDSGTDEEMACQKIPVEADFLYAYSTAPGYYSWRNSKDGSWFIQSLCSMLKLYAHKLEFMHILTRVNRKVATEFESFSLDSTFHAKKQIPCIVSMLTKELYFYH
The experiment in a line: Inhibition of caspase 3 in mouse RIF1 cells assessed as disruption of cisplatin-stimulated PARP induction by Western blot. In kind it is cell-based. To be noted: RIF-1. In short, it runs like this:
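RIF-1 murine fibrosarcoma cells were pretreated 15 min with caspase inhibitors (Z-VAD-FMK 100 µM as control), then given cisplatin 100 µM for 48 h. Lysates were made in RIPA with protease/phosphatase inhibitors, and 30 µg protein was run on 4–12% SDS-PAGE and blotted to PVDF. Probed with anti-cleaved PARP (89 kDa fragment) and α-tubulin loading control, detected by ECL.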

Data set [2] relates to Plasma. As to the kind of experiment: Metabolic stability in […] mouse plasma assessed as ratio of peak to total radioactivity present on chromatogram at 3.7 MBq, iv after 15 mins. The format is ADME, organism-based. To be noted: in vivo, 0.25 h. In short, it runs like this: (§1)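 [¹⁸F]15 (7.4 MBq) injected iv into non-tumor-bearing C3H/hej mice. Plasma and liver were snap-frozen, extracted with ice-cold acetonitrile (liver homogenized), centrifuged and dried. Extracts were analyzed by reverse-phase C18 radio-HPLC (ammonium formate/methanol:acetonitrile gradient). Percent parent = parent peak relative to total chromatogram radioactivity. Plasma: average of 3 studies per time point; liver: individual results from two samples.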

The next data set deals with Liver. As to the kind of experiment: Metabolic stability […] mouse liver assessed as ratio of peak to total radioactivity present on chromatogram at 3.7 MBq, iv after 2 mins. In kind it is ADME, organism-based. To be noted: in vivo. In short, it runs like this: as §1
Data set [3] can be described thus: Increase in drug uptake in mouse RIF1 cells after 60 mins relative to control. The format is ADME, cell-based. As to conditions: rif-1, 1 h. In short, it runs like this:
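RIF-1 murine fibrosarcoma cells, plated in triplicate 2–3 days ahead, were exposed to CDDP at 100 µM or to vehicle (0.1% DMSO) for 48 h. About 10 µCi/well of the 18F tracer was then taken up for 60 min at 37 °C. Cells were collected, washed, resuspended in PBS and gamma-counted. Decay-corrected counts/min were normalised to mg protein (BCA), and the treated level was compared with the untreated one.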

The test system of data set [4] is Plasma. The experiment in a line: Metabolic stability in […] mouse plasma assessed as ratio of peak to total radioactivity present on chromatogram at 3.7 MBq, iv after 2 mins. In kind it is ADME, organism-based, RIF-1. As to conditions: in vivo, in the assay text read “7.4 MBq” for “3.7 MBq”. The essentials:
as §1

The target in the next data set is T2, Caspase-3 (Homo sapiens, UniProt P42574).
T2 sequence (P42574 whole entry): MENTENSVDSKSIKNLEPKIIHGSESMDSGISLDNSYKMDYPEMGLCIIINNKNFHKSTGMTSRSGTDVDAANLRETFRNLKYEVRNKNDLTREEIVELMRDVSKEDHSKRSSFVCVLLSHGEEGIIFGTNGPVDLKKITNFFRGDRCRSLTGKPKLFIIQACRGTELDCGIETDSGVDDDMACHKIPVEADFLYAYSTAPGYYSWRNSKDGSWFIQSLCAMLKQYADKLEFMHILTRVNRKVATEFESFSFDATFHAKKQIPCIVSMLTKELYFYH
As to the kind of experiment: Inhibition of human recombinant caspase 3 assessed as accumulation of 7-amino-4-methylcoumarin substrate. In short, it runs like this:
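Substrates at 10 µM: Ac-DEVD-AMC (caspase 3), Ac-VEID-AMC (caspase 6), Ac-IETD-AMC (caspase 8), added after 10 min preincubation with inhibitor (5 pM–500 µM). Duplicates, two runs; EC50 by nonlinear regression.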

The target of another data set is T3, Caspase-7 (Homo sapiens, UniProt P55210).
T3 sequence (P55210 whole entry): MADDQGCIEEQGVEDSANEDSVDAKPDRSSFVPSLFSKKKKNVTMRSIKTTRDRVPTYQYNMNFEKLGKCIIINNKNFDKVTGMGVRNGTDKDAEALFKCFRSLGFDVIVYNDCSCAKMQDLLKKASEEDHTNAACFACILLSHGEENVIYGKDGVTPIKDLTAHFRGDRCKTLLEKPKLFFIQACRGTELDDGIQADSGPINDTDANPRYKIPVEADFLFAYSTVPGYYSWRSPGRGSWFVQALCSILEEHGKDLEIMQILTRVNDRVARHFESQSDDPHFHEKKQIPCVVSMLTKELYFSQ
As to the kind of experiment: Inhibition of human recombinant caspase 7 assessed as accumulation of 7-amino-4-methylcoumarin substrate. The essentials:
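Isatin (5 pM–500 µM, 9 levels) preincubated 10 min, then Ac-DEVD-AMC (10 µM final) added for 30 min. 7-AMC fluorescence read at ex 355/em 460 nm against no-enzyme controls. EC50 by nonlinear regression; duplicates, two runs.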

The next data set has as its target T4, Caspase-1 (Homo sapiens, UniProt P29466).
T4 sequence (P29466 whole entry): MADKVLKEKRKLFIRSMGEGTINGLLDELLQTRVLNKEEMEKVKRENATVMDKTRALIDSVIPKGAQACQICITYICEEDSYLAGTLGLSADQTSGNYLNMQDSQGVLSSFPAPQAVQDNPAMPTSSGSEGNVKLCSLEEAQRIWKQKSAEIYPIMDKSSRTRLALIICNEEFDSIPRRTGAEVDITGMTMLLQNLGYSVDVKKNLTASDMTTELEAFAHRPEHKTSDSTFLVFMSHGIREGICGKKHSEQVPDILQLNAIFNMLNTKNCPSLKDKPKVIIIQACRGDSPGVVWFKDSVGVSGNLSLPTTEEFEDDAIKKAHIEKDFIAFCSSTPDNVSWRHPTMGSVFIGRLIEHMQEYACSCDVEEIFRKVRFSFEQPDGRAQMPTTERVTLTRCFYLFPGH
The experiment in a line: Inhibition of human recombinant caspase 1 assessed as accumulation of 7-amino-4-methylcoumarin substrate. The essentials: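 Recombinant human caspase 1 (0.5 units) at 37 °C in 100 mM HEPES pH 7.4, 0.1% CHAPS, 100 mM NaCl, 5 mM 2-mercaptoethanol, 2 mM EDTA, 10% sucrose, 5% DMSO final. Inhibitor (5 pM–500 µM, 9 concentrations) preincubated 10 min before adding 10 µM Ac-YVAD-AMC for 30 min. 7-AMC fluorescence read at ex 355/em 460 nm against no-enzyme controls. Duplicates, two runs; EC50 by nonlinear regression.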

The target of a further data set is T5, Caspase-6 (Homo sapiens, UniProt P55212).
T5 sequence (P55212 whole entry): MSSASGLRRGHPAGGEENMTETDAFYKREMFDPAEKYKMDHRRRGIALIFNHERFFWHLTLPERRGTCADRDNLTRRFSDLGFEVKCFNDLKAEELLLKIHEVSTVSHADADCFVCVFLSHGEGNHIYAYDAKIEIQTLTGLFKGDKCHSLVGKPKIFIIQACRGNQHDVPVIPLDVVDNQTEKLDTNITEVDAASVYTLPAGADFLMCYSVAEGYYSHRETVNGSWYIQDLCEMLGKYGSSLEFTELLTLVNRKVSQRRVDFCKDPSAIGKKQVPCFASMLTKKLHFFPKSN
The experiment in a line: Inhibition of human recombinant caspase 6 assessed as accumulation of 7-amino-4-methylcoumarin substrate. The essentials:
(§2)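 Substrates at 10 µM: Ac-DEVD-AMC (caspase 3), Ac-VEID-AMC (caspase 6), Ac-IETD-AMC (caspase 8), added after 10 min preincubation with inhibitor (5 pM–500 µM). 7-AMC read after 30 min at ex 355/em 460 nm. Duplicates, two runs; EC50 by nonlinear regression.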

The next data set deals with Caspase-8 (Homo sapiens, UniProt Q14790). As to the kind of experiment: Inhibition of human recombinant caspase 8 assessed as accumulation of 7-amino-4-methylcoumarin substrate. The essentials: as §2
Data set [5] can be described thus: Chemical stability assessed as half life. The format is physicochemical.
Data set [6] in a line: Lipophilicity, log P of the compound. In kind it is physicochemical. To be noted: octanol/water.

Chain of Caspase-8 (Q14790 217-374 limits assumed): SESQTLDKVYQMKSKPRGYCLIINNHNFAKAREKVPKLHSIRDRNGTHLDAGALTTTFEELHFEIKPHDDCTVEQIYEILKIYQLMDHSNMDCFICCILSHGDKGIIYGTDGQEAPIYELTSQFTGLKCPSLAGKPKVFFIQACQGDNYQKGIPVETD
Chain of Caspase-8 (Q14790 385-479 limits assumed): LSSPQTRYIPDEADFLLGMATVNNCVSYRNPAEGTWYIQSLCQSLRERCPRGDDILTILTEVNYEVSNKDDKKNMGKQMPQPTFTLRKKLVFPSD

On to `O=C1C(=O)N(Cc2ccc(F)cc2)c2ccc(S(=O)(=O)N3CCCC3)cc21`, for which, in [1], the Stability entry is on record as “Stable”. Take `O=C1C(=O)N(Cc2ccc(I)cc2)c2ccc(S(=O)(=O)N3CCC[C@H]3COc3ccccc3)cc21`: at Caspase-3 (Mus musculus), the result was inactive. As for `O=C1C(=O)N(Cc2cn(CC[18F])nn2)c2ccc(S(=O)(=O)N3CCC[C@H]3COc3ccc(F)cc3F)cc21`, the Activity in the data set on Plasma [2] was determined as 61.3%; in the data set on Liver, 35.7%; in the data set on Plasma [4] it was 86.1%. In [3], the “fold change (FC)” value was 1.5.

For `O=C1C(=O)N(Cc2ccc(F)cc2)c2ccc(S(=O)(=O)N3CCC[C@H]3COCc3cn(CCF)nn3)cc21`, the concentration for a half-maximal effect (EC50) is 12.6 nM on Caspase-3; 18.3 nM at Caspase-7; greater than 5000 nM at Caspase-1; greater than 5000 nM at Caspase-6; greater than 5000 nM on Caspase-8. On to `O=C1C(=O)N(Cc2ccc(F)cc2)c2ccc(S(=O)(=O)N3CCC[C@H]3COc3ccccc3)cc21`, for which, at Caspase-3, the EC50 came out at 50.5 nM. As to `O=C1C(=O)N(Cc2ccc([125I])cc2)c2ccc(S(=O)(=O)N3CCC[C@H]3COc3ccccc3)cc21`, the half-life in data set [5] was 59.9 days.

As to `O=C1C(=O)N(Cc2cn(CCF)nn2)c2ccc(S(=O)(=O)N3CCC[C@H]3COc3ccc(F)cc3F)cc21`, in data set [6], the logP amounted to 1.61. Regarding `O=C1C(=O)N(Cc2ccc(F)cc2)c2ccc(S(=O)(=O)N3CCC[C@H]3COC3CCOCC3)cc21`, at Caspase-3, the EC50 was found to be 10.7 nM.
